Columns and labels:
Design in all cases: scale not given: the % may be the effect or the level left
[1] = species on record: Rattus norvegicus; assay: Reduction in sterol level in CFE rat […] in serum at 0.1% of diet treated through diet for 6 days relative to control; assay type: functional
Method in brief: (§1)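 Compound dissolved in methanol-chloroform (1:3 v/v), mixed into ground rat chow at 0.1, 0.05 or 0.025% (w/w), and solvent evaporated; controls received solvent-treated chow. Rats fed ad libitum with water for 6 days, then killed fed and bled. Serum sterols and triglycerides measured by autoanalyzer. Values given as percent of control, mean ± SE; significance by Student's t test.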

[2] = species on record: Rattus norvegicus; assay: Reduction in sterol level in CFE rat […] in serum at 0.05% of diet treated through diet for 6 days relative to control; assay type: functional; method in brief: as §1
[3] = species on record: Rattus norvegicus; assay: Reduction in sterol level in CFE rat […] at 0.025% of diet treated through diet for 6 days relative to control; assay type: functional, Serum; method in brief: as §1
[4] = species on record: Rattus norvegicus; assay: Reduction in triglyceride level in CFE rat […] in serum at 0.1% of diet treated through diet for 6 days relative to control; assay type: functional; method in brief: as §1
[5] = species on record: Rattus norvegicus; assay: Reduction in triglyceride level in CFE rat […] in serum at 0.05% of diet treated through diet for 6 days relative to control; assay type: functional; method in brief: as §1
[6] = species on record: Rattus norvegicus; assay: Reduction in triglyceride level in CFE rat […] at 0.025% of diet treated through diet for 6 days relative to control; assay type: functional, Serum; method in brief: as §1
[7] = species on record: Rattus norvegicus; assay: Reduction in sterol level in CFE rat […] in serum at 0.005% of diet treated through diet for 6 days relative to control; assay type: functional
[8] = species on record: Rattus norvegicus; assay: Reduction in triglyceride level in CFE rat […] in serum at 0.005% of diet treated through diet for 6 days relative to control; assay type: functional
[9] = species on record: Rattus norvegicus; assay: Reduction in sterol level in CFE rat […] in serum at 0.3% of diet treated through diet for 6 days relative to control; assay type: functional
[10] = species on record: Rattus norvegicus; assay: Reduction in triglyceride level in CFE rat […] in serum at 0.3% of diet treated through diet for 6 days relative to control; assay type: functional

`CCCCCCCCCCCCCCCCOc1ccc(C(=O)O)cc1` gave an Activity [1] of 74%, an Activity [2] of 83% and an Activity [3] of 89%. The Activity [4] was 46%, the Activity [5] was 62% and the Activity [6] was 58%.
`C=CCCCCCCCCCOc1ccc(C(=O)O)cc1` showed an Activity [1] of 86%, an Activity [2] of 99% and an Activity [3] of 100%. The Activity [4] was 60%, the Activity [5] was 81% and the Activity [6] was 82%.
With `CC(C)=CCC/C(C)=C/CC/C(C)=C/COc1ccc(C(=O)O)cc1` the Activity [1] was 87%, the Activity [2] was 102% and the Activity [3] was 108%. It also gave an Activity [4] of 133%, an Activity [5] of 111% and an Activity [6] of 131%.
`CCCCCCCCCCCCCCCC(C)(C)Oc1ccc(C(=O)O)cc1` showed an Activity [1] of 96%, an Activity [2] of 112% and an Activity [3] of 101%. It also gave an Activity [4] of 100%, an Activity [5] of 111% and an Activity [6] of 103%.
With `O=C(O)c1ccc(OC23CC4CC(CC(C4)C2)C3)cc1` the Activity [1] was 88%, the Activity [2] was 87% and the Activity [3] was 90%. It also gave an Activity [4] of 85%, an Activity [5] of 89% and an Activity [6] of 85%.
In the case of `CCCCCCCCC/C=C/CCCOc1ccc(C(=O)O)cc1`, the Activity [1] is reported as 77%, the Activity [2] is reported as 73% and the Activity [3] is reported as 87%. For the same molecule, the Activity [4] was 87%, the Activity [5] was 89% and the Activity [6] was 89%.
With `CCCCCCCCCC/C=C/CCCOc1ccc(C(=O)O)cc1` the Activity [1] was 79%, the Activity [2] was 92% and the Activity [3] was 92%. For the same molecule, the Activity [4] was 92%, the Activity [5] was 76% and the Activity [6] was 72%.
For `CCCCCCCCCCC/C=C/CCCOc1ccc(C(=O)O)cc1`, the Activity [1] was 69%, the Activity [2] was 67% and the Activity [3] was 75%. The Activity [4] was 59%, the Activity [5] was 76% and the Activity [6] was 76%.
`CCCCCCCCCCCCC/C=C\COc1ccc(C(=O)O)cc1` was tested, and the Activity [1] was 90%, the Activity [2] was 87% and the Activity [3] was 95%. The Activity [4] was 60%, the Activity [5] was 79% and the Activity [6] was 88%.
`CCCCCCCCCCCCC/C=C/COc1ccc(C(=O)O)cc1` was tested, and the Activity [1] was 81%, the Activity [2] was 85% and the Activity [3] was 106%. The Activity [4] was 46%, the Activity [5] was 57% and the Activity [6] was 45%.
For `CCCCCCCCCCCCCC#CCOc1ccc(C(=O)O)cc1`, the Activity [1] was 82%, the Activity [2] was 88% and the Activity [3] was 98%. It also gave an Activity [4] of 75%, an Activity [5] of 65% and an Activity [6] of 96%.
Molecule `C=CCCCCCCCC/C=C/CCCOc1ccc(C(=O)O)cc1` has an Activity [1] of 74%, an Activity [2] of 87% and an Activity [3] of 92%. For the same molecule, the Activity [4] was 83%, the Activity [5] was 96% and the Activity [6] was 83%.
For `CCCCCCCCCCCC1OC1CCCOc1ccc(C(=O)O)cc1` (stereo not given), the Activity [1] was 85%, the Activity [2] was 85% and the Activity [3] was 90%. The Activity [4] was 55%, the Activity [5] was 52% and the Activity [6] was 74%.
`O=C(O)c1ccc(OC(=O)C2C3CC4CC(C3)CC2C4)cc1` (stereo not given) gave an Activity [1] of 92%, an Activity [2] of 99% and an Activity [3] of 93%. For the same molecule, the Activity [4] was 113%, the Activity [5] was 101% and the Activity [6] was 90%.
With `O=C(O)c1ccc(OCCCCCCCCCCCCCCCOc2ccc(C(=O)O)cc2)cc1` the Activity [1] was 94%, the Activity [2] was 103% and the Activity [3] was 97%. It also gave an Activity [4] of 51%, an Activity [5] of 77% and an Activity [6] of 64%.
For `CCCCCCCCCCCC(=O)CCOc1ccc(C(=O)O)cc1`, the Activity [1] was 92%, the Activity [2] was 89% and the Activity [3] was 89%. It also gave an Activity [4] of 74%, an Activity [5] of 75% and an Activity [6] of 84%.
For `FC(F)(F)c1ccc(-c2ccc(OCCN3CCCC3)cc2)cc1` [BOXIDINE], the Activity [7] was 60% and the Activity [8] was 55%.
`CCOC(=O)C(C)(C)Oc1ccc(Cl)cc1` [CLOFIBRATE] gave an Activity [9] of 81% and an Activity [10] of 42%.

From ChEMBL document CHEMBL3272177, “Hypolipidemic alkoxybenzoic acids” (1976)
